ChEMBL document CHEMBL4007505 (J Med Chem, 2017)
Active and inactive are the calls of the source.

Columns and labels:
[1] = molecular target: T1, Sodium-dependent dopamine transporter (Homo sapiens, UniProt Q01959); experiment: Enhancing of [125I]RTI-55 binding to recombinant human DAT expressed in HEK293 cell membranes preincubated for 10 mins followed by radioligand addition measured after 90 mins by micro beta scintillation counting analysis; design: concentration or dose not given beside the values; details: for EC50: read-out: EC50
Summary of the method: (§1)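 Membranes of HEK-293 cells stably expressing hDAT, hNET or hSERT. […] Compound preincubated 10 min at room temperature, then [125I]23 (40-80 pM final) or [3H]26 (1-3 nM for DAT and NET, 10-13 nM for SERT) added. Incubated 90 min at room temperature in the dark, then filtered. EC50 or Ki; mean ± SEM.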

[2] = molecular target: T1, Sodium-dependent dopamine transporter; experiment: Enhancing of [3H]mazindol binding to recombinant human DAT expressed in HEK293 cell membranes preincubated for 10 mins followed by radioligand addition measured after 90 mins by micro beta scintillation counting analysis; design: concentration or dose not given beside the values; details: for EC50: read-out: EC50; summary of the method: as §1
[3] = molecular target: T2, Sodium-dependent noradrenaline transporter (Homo sapiens, UniProt P23975); experiment: Enhancing of [125I]RTI-55 binding to recombinant human NET expressed in HEK293 cell membranes preincubated for 10 mins followed by radioligand addition measured after 90 mins by micro beta scintillation counting analysis; design: concentration or dose not given beside the values; details: for EC50: read-out: EC50
[4] = molecular target: T1, Sodium-dependent dopamine transporter; experiment: Inhibition of recombinant human DAT expressed in HEK293 cell […] as reduction in [3H]-DA uptake incubated for 22 mins by micro beta scintillation counting analysis
[5] = molecular target: T2, Sodium-dependent noradrenaline transporter; experiment: Enhancing of [3H]mazindol binding to recombinant human NET expressed in HEK293 cell membranes preincubated for 10 mins followed by radioligand addition measured after 90 mins by micro beta scintillation counting analysis
[6] = molecular target: T2, Sodium-dependent noradrenaline transporter; experiment: Inhibition of recombinant human NET expressed in HEK293 […] assessed as reduction in [3H]-norepinephrine uptake incubated for 22 mins by micro beta scintillation counting analysis
[7] = molecular target: T3, Sodium-dependent serotonin transporter (Homo sapiens, UniProt P31645); experiment: Enhancing of [125I]RTI-55 binding to recombinant human SERT expressed in HEK293 cell membranes preincubated for 10 mins followed by radioligand addition measured after 90 mins by micro beta scintillation counting analysis; details: for EC50: read-out: EC50
[8] = molecular target: T3, Sodium-dependent serotonin transporter; experiment: Enhancing of [3H]mazindol binding to recombinant human SERT expressed in HEK293 cell membranes preincubated for 10 mins followed by radioligand addition measured after 90 mins by micro beta scintillation counting analysis
[9] = molecular target: T3, Sodium-dependent serotonin transporter; experiment: Inhibition of recombinant human SERT expressed in HEK293 cell […] as reduction in [3H]5-HT uptake incubated for 22 mins by micro beta scintillation counting analysis
Target sequence in this assay (P31645 whole entry): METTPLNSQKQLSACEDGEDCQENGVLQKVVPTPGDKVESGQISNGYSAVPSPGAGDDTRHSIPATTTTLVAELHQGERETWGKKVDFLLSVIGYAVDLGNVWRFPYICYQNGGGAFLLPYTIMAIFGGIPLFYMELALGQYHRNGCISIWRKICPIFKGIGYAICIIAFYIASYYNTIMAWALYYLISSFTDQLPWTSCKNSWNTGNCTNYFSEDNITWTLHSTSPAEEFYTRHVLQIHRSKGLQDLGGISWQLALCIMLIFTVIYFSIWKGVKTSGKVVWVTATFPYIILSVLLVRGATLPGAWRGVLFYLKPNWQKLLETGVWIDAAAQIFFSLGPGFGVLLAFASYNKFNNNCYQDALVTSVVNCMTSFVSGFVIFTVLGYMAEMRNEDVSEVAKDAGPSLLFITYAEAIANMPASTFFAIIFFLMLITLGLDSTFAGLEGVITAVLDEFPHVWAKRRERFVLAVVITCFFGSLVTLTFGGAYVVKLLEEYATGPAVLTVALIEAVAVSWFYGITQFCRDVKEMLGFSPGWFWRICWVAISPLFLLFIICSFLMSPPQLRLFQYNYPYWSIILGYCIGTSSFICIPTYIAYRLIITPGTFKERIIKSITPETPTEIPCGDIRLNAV

[10] = molecular target: Sodium-dependent dopamine transporter (Mus musculus) (UniProt Q61327); experiment: (§2) Enhancing of [125I]RTI-55 binding to mouse DAT expressed in HEK293 cells preincubated for 10 mins followed by radioligand addition measured after 90 mins by micro beta scintillation counting analysis; format: cell-based
Summary of the method: (§3)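 Membranes preincubated 10 min at room temperature with compound in Krebs-HEPES buffer pH 7.4, then [125I]23 at fixed 45-50 pM for 90 min in the dark, filtered. […] EC50 and % control binding; mean ± SEM.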

[11] = molecular target: T4, Sodium-dependent dopamine transporter (Mus musculus, UniProt Q61327); experiment: as §2; format: cell-based; summary of the method: as §3
[12] = molecular target: T4, Sodium-dependent dopamine transporter; experiment: Inhibition of mouse DAT expressed in HEK293 cells assessed as reduction in [3H]-DA uptake; format: cell-based
[13] = molecular target: T1, Sodium-dependent dopamine transporter; experiment: Enhancing of [3H]WIN35,428 binding to recombinant human DAT expressed in HEK293 cell membranes at 10 uM pre-incubated for 10 mins before radioligand addition and measured 90 mins after radioligand addition by micro beta scintillation counting analysis relative to control
[14] = molecular target: T1, Sodium-dependent dopamine transporter; experiment: Inhibition of [3H]WIN35,428 binding to recombinant human DAT expressed in HEK293 cell membranes at 10 uM pre-incubated for 10 mins before radioligand addition and measured 90 mins after radioligand addition by micro beta scintillation counting analysis relative to control
Mus musculus = experiment: Antiallodynic activity in mouse chronic constriction injury model of neuropathic pain assessed as time duration of action for increasing in paw withdrawal threshold at 3 umol/kg, po administered on day 7 post injury; format: functional
[15] = molecular target: Alpha-2A adrenergic receptor (Homo sapiens, UniProt P08913); experiment: Displacement of [3H]Rauwolscine from human adrenergic alpha2A receptor
[16] = molecular target: T5, Alpha-1A adrenergic receptor (Homo sapiens, UniProt P35348); experiment: Displacement of [3H]Prazosin from human adrenergic alpha1A receptor
T5 sequence (P35348 whole entry): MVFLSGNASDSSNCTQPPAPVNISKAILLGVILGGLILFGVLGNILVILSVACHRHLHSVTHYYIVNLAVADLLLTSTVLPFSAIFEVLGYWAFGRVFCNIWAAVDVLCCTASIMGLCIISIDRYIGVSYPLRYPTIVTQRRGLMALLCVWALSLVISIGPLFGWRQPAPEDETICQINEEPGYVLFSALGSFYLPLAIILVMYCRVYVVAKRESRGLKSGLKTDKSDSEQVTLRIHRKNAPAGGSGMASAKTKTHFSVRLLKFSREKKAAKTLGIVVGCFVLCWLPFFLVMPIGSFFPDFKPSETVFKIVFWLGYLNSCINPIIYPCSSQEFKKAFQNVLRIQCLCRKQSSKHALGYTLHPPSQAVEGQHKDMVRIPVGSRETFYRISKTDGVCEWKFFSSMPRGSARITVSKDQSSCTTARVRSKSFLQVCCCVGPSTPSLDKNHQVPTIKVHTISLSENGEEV

[17] = molecular target: T6, Alpha-1B adrenergic receptor (Homo sapiens, UniProt P35368); experiment: Displacement of [3H]Prazosin from human adrenergic alpha1B receptor
T6 sequence (P35368 whole entry): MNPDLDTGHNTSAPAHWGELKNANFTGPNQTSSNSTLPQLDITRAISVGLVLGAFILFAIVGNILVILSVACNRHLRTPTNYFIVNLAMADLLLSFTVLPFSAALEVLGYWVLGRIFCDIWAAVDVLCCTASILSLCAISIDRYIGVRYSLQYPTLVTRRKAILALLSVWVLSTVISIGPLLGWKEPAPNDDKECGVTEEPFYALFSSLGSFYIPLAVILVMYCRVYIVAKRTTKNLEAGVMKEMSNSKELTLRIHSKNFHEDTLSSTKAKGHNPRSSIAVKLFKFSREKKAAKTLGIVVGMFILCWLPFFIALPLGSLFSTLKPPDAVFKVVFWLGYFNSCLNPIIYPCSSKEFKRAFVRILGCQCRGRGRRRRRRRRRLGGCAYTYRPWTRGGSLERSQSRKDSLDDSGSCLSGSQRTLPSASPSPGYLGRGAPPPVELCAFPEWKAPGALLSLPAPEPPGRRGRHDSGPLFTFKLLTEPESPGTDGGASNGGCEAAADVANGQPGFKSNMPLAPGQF

[18] = molecular target: T7, Alpha-1D adrenergic receptor (Homo sapiens, UniProt P25100); experiment: Displacement of [3H]Prazosin from human adrenergic alpha1D receptor
T7 sequence (P25100 whole entry): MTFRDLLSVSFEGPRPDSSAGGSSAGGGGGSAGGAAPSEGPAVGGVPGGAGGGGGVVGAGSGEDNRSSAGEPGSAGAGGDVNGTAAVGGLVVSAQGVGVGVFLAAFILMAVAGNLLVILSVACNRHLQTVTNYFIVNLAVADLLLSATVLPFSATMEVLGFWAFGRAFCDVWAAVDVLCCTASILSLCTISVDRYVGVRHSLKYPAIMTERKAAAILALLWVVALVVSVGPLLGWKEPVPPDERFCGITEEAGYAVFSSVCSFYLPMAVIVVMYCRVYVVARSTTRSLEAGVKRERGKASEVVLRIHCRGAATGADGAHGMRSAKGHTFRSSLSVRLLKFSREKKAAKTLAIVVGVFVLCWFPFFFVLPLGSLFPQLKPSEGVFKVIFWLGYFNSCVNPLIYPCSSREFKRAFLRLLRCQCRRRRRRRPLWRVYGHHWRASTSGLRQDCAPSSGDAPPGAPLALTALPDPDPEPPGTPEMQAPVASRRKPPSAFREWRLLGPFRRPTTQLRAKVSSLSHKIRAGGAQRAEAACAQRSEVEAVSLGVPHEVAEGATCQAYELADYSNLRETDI

[19] = molecular target: T8, Alpha-2C adrenergic receptor (Homo sapiens, UniProt P18825); experiment: Displacement of [3H]Rauwolscine from human adrenergic alpha2C receptor
T8 sequence (P18825 whole entry): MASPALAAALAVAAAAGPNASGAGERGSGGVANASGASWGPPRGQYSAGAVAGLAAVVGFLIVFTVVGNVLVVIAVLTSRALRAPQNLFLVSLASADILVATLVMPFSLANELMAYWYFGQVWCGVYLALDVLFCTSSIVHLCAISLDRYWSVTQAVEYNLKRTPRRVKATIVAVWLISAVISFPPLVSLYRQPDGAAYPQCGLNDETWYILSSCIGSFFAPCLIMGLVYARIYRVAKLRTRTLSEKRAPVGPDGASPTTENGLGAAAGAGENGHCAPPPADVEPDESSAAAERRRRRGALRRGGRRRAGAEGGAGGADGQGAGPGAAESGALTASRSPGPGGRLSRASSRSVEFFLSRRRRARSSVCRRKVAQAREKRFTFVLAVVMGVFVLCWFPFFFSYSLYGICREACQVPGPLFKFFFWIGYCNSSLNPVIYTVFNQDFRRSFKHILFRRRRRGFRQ

T2 sequence (P23975 whole entry): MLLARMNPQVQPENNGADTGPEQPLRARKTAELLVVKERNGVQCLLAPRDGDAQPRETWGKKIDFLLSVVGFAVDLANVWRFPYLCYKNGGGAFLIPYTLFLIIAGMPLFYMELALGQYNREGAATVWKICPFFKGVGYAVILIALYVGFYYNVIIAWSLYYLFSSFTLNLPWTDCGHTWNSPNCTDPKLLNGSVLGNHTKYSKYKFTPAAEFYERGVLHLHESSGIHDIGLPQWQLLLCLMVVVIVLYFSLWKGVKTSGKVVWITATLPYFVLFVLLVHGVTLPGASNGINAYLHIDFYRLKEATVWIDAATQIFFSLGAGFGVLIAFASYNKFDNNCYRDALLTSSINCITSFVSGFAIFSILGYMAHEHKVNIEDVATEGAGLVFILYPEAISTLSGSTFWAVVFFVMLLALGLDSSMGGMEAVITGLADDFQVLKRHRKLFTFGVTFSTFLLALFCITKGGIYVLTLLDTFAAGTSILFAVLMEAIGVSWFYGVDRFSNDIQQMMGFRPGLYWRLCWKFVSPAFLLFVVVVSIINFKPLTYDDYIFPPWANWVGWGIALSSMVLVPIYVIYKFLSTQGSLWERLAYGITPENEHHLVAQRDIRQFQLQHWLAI
T1 sequence (Q01959 whole entry): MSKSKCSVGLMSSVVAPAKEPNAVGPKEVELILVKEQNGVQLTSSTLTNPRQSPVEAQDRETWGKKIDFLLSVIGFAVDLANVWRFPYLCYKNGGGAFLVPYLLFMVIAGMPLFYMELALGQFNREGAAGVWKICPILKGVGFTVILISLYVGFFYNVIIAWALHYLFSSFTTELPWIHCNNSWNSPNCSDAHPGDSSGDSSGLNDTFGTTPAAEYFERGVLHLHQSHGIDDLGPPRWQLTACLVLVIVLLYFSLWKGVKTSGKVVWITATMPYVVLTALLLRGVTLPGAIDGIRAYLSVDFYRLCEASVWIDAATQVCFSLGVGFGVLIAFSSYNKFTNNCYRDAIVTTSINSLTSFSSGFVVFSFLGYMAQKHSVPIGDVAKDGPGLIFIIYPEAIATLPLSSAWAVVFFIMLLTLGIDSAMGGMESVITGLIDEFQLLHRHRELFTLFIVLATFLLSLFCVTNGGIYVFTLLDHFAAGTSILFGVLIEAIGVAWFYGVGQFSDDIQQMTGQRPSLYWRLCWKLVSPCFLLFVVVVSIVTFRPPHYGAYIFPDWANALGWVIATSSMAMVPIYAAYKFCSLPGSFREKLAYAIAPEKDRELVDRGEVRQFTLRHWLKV
T4 sequence (Q61327 whole entry): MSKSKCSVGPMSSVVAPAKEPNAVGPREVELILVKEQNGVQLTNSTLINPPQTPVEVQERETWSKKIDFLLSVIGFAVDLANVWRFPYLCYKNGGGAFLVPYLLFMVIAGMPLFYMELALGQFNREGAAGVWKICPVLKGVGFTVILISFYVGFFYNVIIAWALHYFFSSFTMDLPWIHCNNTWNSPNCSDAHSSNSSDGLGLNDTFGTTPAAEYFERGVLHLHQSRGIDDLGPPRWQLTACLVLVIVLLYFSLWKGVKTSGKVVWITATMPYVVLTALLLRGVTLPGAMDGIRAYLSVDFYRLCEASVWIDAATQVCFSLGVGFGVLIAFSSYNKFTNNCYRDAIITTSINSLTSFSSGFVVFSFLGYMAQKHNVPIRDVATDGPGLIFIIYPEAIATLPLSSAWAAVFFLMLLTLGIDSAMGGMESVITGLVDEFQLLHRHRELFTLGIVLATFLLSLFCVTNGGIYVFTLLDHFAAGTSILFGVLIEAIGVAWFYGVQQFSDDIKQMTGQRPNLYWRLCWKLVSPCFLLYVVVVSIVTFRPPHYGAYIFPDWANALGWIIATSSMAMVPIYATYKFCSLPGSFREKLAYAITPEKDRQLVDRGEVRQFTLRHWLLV
Sequence of Sodium-dependent dopamine transporter (Mus musculus) (Q61327 whole entry): as above
Sequence of Alpha-2A adrenergic receptor (P08913 whole entry): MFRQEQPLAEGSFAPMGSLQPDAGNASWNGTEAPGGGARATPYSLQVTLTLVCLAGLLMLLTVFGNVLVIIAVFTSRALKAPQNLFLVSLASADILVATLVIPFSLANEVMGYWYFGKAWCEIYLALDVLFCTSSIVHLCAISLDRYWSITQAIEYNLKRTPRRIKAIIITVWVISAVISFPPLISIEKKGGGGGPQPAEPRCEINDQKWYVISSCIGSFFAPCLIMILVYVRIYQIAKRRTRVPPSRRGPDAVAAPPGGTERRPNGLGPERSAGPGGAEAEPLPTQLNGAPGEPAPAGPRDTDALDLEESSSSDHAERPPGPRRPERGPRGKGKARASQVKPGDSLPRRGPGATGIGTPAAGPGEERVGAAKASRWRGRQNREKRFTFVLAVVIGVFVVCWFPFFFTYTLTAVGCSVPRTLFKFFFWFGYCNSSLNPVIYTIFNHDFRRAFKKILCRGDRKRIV

| Compound | Activity [1] [%] | EC50 [1] [nM] | Activity [2] [%] | EC50 [2] [nM] | Activity [3] [%] | EC50 [3] [nM] | IC50 [4] [nM] | Activity [5] | IC50 [6] [nM] | Activity [7] | EC50 [7] [nM] | Activity [8] | EC50 [8] [nM] | IC50 [9] [nM] | Emax [10] [%] | EC50 [11] [nM] | IC50 [12] [nM] | other results |
| --- | --- | --- | --- | --- | --- | --- | --- | --- | --- | --- | --- | --- | --- | --- | --- | --- | --- | --- |
| CNC(=O)[C@@]12C[C@@H]1[C@@H](n1cnc3c(NC)nc(C#Cc4ccc(Br)s4)nc31)[C@H](O)[C@@H]2O | 217 | 9.1 | 369 | 870 | 285 | 670 | 229 | inactive | 6110 | inactive | > 10000 | inactive | > 10000 | > 10000 | 810 | 1100 | 3260 | – |
| CNC(=O)[C@H]1O[C@@H](n2cnc3c(NC)nc(C#Cc4ccc(Cl)s4)nc32)[C@H](O)[C@@H]1O | – | – | – | – | – | – | – | – | – | – | – | – | – | – | – | – | – | Activity [13]: 321%; inhibition [14]: inactive; Time (Mus musculus): >6 h; Ki [15]: 5000 to 10000 nM; Ki [16]: > 10000 nM; Ki [17]: > 10000 nM; Ki [18]: > 10000 nM; Ki [19]: > 10000 nM |
| CNC(=O)[C@@]12C[C@@H]1[C@@H](n1cnc3c(NC)nc(C#Cc4ccc(Cl)s4)nc31)[C@H](O)[C@@H]2O | 550 | 35.1 | 403 | 131 | 386 | 1180 | 253 | inactive | > 10000 | inactive | > 10000 | inactive | > 10000 | > 10000 | 1150 | 2230 | 2290 | – |
